Measured values published in ChEMBL document CHEMBL2331492, “Synthesis and biological evaluation of new cytotoxic indazolo[4,3-gh]isoquinolinone derivatives” (Bioorg Med Chem Lett, 2013).
Activity calls are given as the source filed them. The calls are words filed in the database; no cut-off is given here.

Legend:
[1] = Antiproliferative activity against human KB/HeLa cells after 48 hrs; assay type: functional, cell-based
Outline: (§1)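 Cells seeded in supplier-recommended growth medium at line-adapted densities (linear signal range), grown 24 h at 37 °C/5% CO2, then exposed to compound; highest concentration 3.16 μM. After 45 h, resazurin (0.2 mg/mL in DPBS) added for 3 h; fluorescence at 590 nm read at 48 h. % efficacy vs untreated cells and cell-free blanks; EC50 by nonlinear regression from at least two independent assays.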

DNA = experiment: Binding affinity to calf thymus DNA up to 5 mM; assay type: nucleic-acid assay; settings: Bos taurus
Outline: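 UV-vis absorbance shift assay. Stocks of up to 5 mM were made in 5% DMSO or methanol. They were diluted in pH 7 phosphate buffer (5 mM NaH2PO4, 5 mM Na2HPO4, 70 mM NaCl) to give a maximum absorbance of about 1–2. Spectra were taken from 230–600 nm with and without 2 mg/ml calf thymus DNA, and peak shifts were compared.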

[2] = Antiproliferative activity against human RKOp27IND cells after 48 hrs; assay type: functional, cell-based; outline: as §1
[3] = Antiproliferative activity against human RKOp27 cells after 48 hrs; assay type: functional, cell-based; settings: RKOp27, 48 h; outline: as §1
NCI-H460 [4] = experiment: Antiproliferative activity against human NCI-H460 cells after 48 hrs; assay type: functional, cell-based; settings: NCI-H460, 48 h; outline: as §1
SF-268 [5] = experiment: Antiproliferative activity against human SF268 cells after 48 hrs; assay type: functional, cell-based; settings: SF-268, 48 h; outline: as §1
SK-OV-3 [6] = experiment: Antiproliferative activity against human SKOV3 cells after 48 hrs; assay type: functional, cell-based; settings: SK-OV-3, 48 h; outline: as §1
SK-OV-3 [7] = experiment: Antiproliferative activity against human SKOV3 cells at 3.16 uM after 48 hrs; assay type: functional; settings: SK-OV-3, 48 h
Outline: (§2)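 Cells were seeded in the supplier-recommended medium and grown 24 h at 37 °C/5% CO2 before compound addition. Resazurin (0.2 mg/mL in DPBS) was added after 45 h, and fluorescence at 590 nm was read at 48 h total. % inhibition at the highest concentration (3.16 μM) was scored against untreated cells and cell-free blanks on each plate. Data came from at least two independent assays.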

[8] = Antiproliferative activity against human RKOp27IND cells at 3.16 uM after 48 hrs; assay type: functional; outline: as §2
SF-268 [9] = experiment: Antiproliferative activity against human SF268 cells at 3.16 uM after 48 hrs; assay type: functional; settings: SF-268, 48 h; outline: as §2
[10] = Antiproliferative activity against human KB/HeLa cells at 3.16 uM after 48 hrs; assay type: functional; outline: as §2
[11] = Antiproliferative activity against human RKOp27 cells at 3.16 uM after 48 hrs; assay type: functional; settings: RKOp27, 48 h; outline: as §2
NCI-H460 [12] = experiment: Antiproliferative activity against human NCI-H460 cells at 3.16 uM after 48 hrs; assay type: functional; settings: NCI-H460, 48 h; outline: as §2
[13] = Cell cycle arrest in human KB/HeLa cells assessed as accumulation at S phase up to 11 uM after 24 hrs by flow cytometry analysis; assay type: functional, cell-based
Outline: (§3)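 Exponentially dividing KB/HeLa cells (ATCC CCL17) were exposed at 37 °C to a range of compound concentrations and compared with untreated controls. Cells were prepared with the CycleTEST PLUS kit. DNA content was measured by flow cytometry (FACSCalibur), and phase distribution was derived with cell cycle analysis software.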

[14] = Cell cycle arrest in human KB/HeLa cells assessed as accumulation at S phase at < 4 uM after 24 hrs by flow cytometry analysis; assay type: functional, cell-based; outline: as §3
[15] = Cell cycle arrest in human KB/HeLa cells assessed as accumulation at S phase at < 7 uM after 24 hrs by flow cytometry analysis; assay type: functional, cell-based; outline: as §3
[16] = Cell cycle arrest in human KB/HeLa cells assessed as accumulation at S phase at < 6 uM after 24 hrs by flow cytometry analysis; assay type: functional, cell-based; outline: as §3

SMILES | EC50 [1] | Activity (DNA) | EC50 [2] | EC50 [3] | EC50 (NCI-H460 [4]) | EC50 (SF-268 [5]) | EC50 (SK-OV-3 [6]) | further results
CN(C)CCn1nc2c3c(c(N(C)C)ccc31)C(=O)c1ccncc1-2 | 2190 nM | Active | 3060 nM | 2630 nM | 770 nM | 1340 nM | 2080 nM | –
CN(C)CCn1nc2c3c(c(NCCc4ccccn4)ccc31)C(=O)c1ccncc1-2 | – | – | 3770 nM | 2680 nM | 990 nM | – | 1410 nM | –
CN(C)CCn1nc2c3c(c(NCCc4c[nH]cn4)ccc31)C(=O)c1ccncc1-2 | – | – | 4810 nM | 1330 nM | 3020 nM | – | 1650 nM | –
CN(C)CCn1nc2c3c(c(NCCC4CCCN4C)ccc31)C(=O)c1ccncc1-2 (stereo unspecified) | – | Active | 460 nM | 370 nM | 160 nM | – | 360 nM | –
CN(C)CCn1nc2c3c(c(NCCCCOS(C)(=O)=O)ccc31)C(=O)c1ccncc1-2 | 3170 nM | – | – | 1180 nM | 1070 nM | – | – | inhibition at 3.16 µM (SK-OV-3 [7]): < 30%; inhibition at 3.16 µM [8]: < 30%; inhibition at 3.16 µM (SF-268 [9]): < 30%
CN(C)CCn1nc2c3c(c(NCCN4CC4)ccc31)C(=O)c1ccncc1-2 | 70 nM | – | 1050 nM | 80 nM | 80 nM | 690 nM | 390 nM | –
CN(C)CCn1nc2c3c(c(NCCCCCCc4ccc(N(CCCl)CCCl)cc4)ccc31)C(=O)c1ccncc1-2 | – | – | – | – | – | – | – | inhibition at 3.16 µM (SK-OV-3 [7]): < 30%; inhibition at 3.16 µM [10]: < 30%; inhibition at 3.16 µM [8]: < 30%; inhibition at 3.16 µM [11]: < 30%; inhibition at 3.16 µM (NCI-H460 [12]): < 30%; inhibition at 3.16 µM (SF-268 [9]): < 30%
CN(C)CCn1nc2c3c(c(NCCCCN4CC4)ccc31)C(=O)c1ccncc1-2 | 80 nM | Active | 1020 nM | 1000 nM | 70 nM | 420 nM | 530 nM | –
CN(C)CCn1nc2c3c(c(NCCC#CCCOS(C)(=O)=O)ccc31)C(=O)c1ccncc1-2 | 390 nM | – | 980 nM | 470 nM | 411 nM | 750 nM | 730 nM | –
CN(C)CCn1nc2c3c(c(NCCC#CCCN4CC4)ccc31)C(=O)c1ccncc1-2 | 140 nM | Active | 350 nM | 70 nM | 60 nM | 240 nM | 310 nM | Activity [13]: inactive
CSCCCNc1ccc2c3c(nn2CCN(C)C)-c2cnccc2C(=O)c13 | – | – | 4760 nM | 2940 nM | 680 nM | – | 1360 nM | –
CN(C)CCn1nc2c3c(c(NCCc4c[nH]c5ccccc45)ccc31)C(=O)c1ccncc1-2 | – | inactive | 1510 nM | 1330 nM | 1320 nM | – | 1520 nM | –
CN(C)CCn1nc2c3c(c(NCCSCCO)ccc31)C(=O)c1ccncc1-2 | 960 nM | Active | 1060 nM | 550 nM | 150 nM | 660 nM | 400 nM | –
CN(C)CCn1nc2c3c(c(NCCCCc4ccc(N(CCCl)CCCl)cc4)ccc31)C(=O)c1ccncc1-2 | 2470 nM | – | 1630 nM | 1190 nM | 3760 nM | 4170 nM | – | inhibition at 3.16 µM (SK-OV-3 [7]): < 30%
O=C1c2c(O)ccc(O)c2C(=O)c2c(NCCNCCO)ccc(NCCNCCO)c21 [MITOXANTRONE] | 360 nM | Active | 760 nM | 90 nM | 120 nM | 320 nM | 120 nM | –
CN(C)CCn1nc2c3c(c(NCCCCCCN4CC4)ccc31)C(=O)c1ccncc1-2 | 340 nM | Active | 1280 nM | 130 nM | 200 nM | 760 nM | 770 nM | Activity [14]: Active
CN(C)CCn1nc2c3c(c(NCC/C=C/CCN4CC4)ccc31)C(=O)c1ccncc1-2 | 1220 nM | – | 2780 nM | 720 nM | 690 nM | 2990 nM | 3220 nM | Activity [15]: Active
c1ccc2nc3ccccc3cc2c1 | – | Active | – | – | – | – | – | –
CN(C)CCn1nc2c3c(c(NCCc4cccs4)ccc31)C(=O)c1ccncc1-2 | – | – | 4840 nM | 3120 nM | 1470 nM | – | 3220 nM | –
CN(C)CCn1nc2c3c(c(NCCCCCCOS(C)(=O)=O)ccc31)C(=O)c1ccncc1-2 | 1670 nM | – | 1930 nM | 510 nM | 820 nM | 1370 nM | 3610 nM | –
CN(C)CCSCCNc1ccc2c3c(nn2CCN(C)C)-c2cnccc2C(=O)c13 | 750 nM | – | 1790 nM | 920 nM | 310 nM | 2370 nM | 700 nM | –
CN(C)CCn1nc2c3c(c(NCCOS(C)(=O)=O)ccc31)C(=O)c1ccncc1-2 | 150 nM | – | 1830 nM | 170 nM | 250 nM | 390 nM | 550 nM | –
CN(C)CCn1nc2c3c(c(NCC/C=C\CCN4CC4)ccc31)C(=O)c1ccncc1-2 | 430 nM | – | 1200 nM | 290 nM | 590 nM | 1710 nM | 1770 nM | Activity [16]: Active
CN(C)CCn1nc2c3c(c(NCC/C=C\CCOS(C)(=O)=O)ccc31)C(=O)c1ccncc1-2 | 750 nM | – | 2610 nM | 630 nM | 2180 nM | 3070 nM | 5380 nM | –
CN(C)CCn1nc2c3c(c(NCCC#CCCO)ccc31)C(=O)c1ccncc1-2 | 1390 nM | Active | 3230 nM | 1630 nM | 680 nM | 3450 nM | 1210 nM | –
